Arrestin-AP2 inh – human beta-arrestin and AP2 interaction inhibition; AID 504490; 340,000 compounds, 0.31% hits; inhibition, % at 10 µM; FITC-arrestin peptide / GST-AP2 beads, flow cytometry; AP2 beta2 appendage carries R879A mutation;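 active = inhibition above a set limit, near 3 SD of compounds lacking own fluorescence, cut at about 54% in these data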
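Material – AP2 appendage R879A on GSH beads · Buffer or medium – PBS with 0.05% Tween 20 and 0.1% BSA · Probe or stimulus – fluorescein-tagged arrestin peptide at 50 nM final · Incubation – compound with beads 12 min RT, then probe 1 h RT · Detection – high-throughput flow cytometry of beads, ex 488, em 535 nm · Evaluation – percent response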
PolyA inhibitor – yeast polyadenylation inhibition; S. cerevisiae SKY197-pL101 polyadenylation reporter, beta-gal luminescence; efflux-impaired pdr1/pdr3 knockout yeast; score 100 = 6 SD above DMSO; activity score, % at 12 µM; 300,000 compounds, 0.02% hits; AID 1875;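 active = lowest replicate activity score at least 50, where 100 means six control SD above control mean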;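 note: yeast exposed to compound for 9 h at 30 °C; higher score means more reporter readthrough which indicates perturbed polyadenylation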
AHR act – activators of human aryl hydrocarbon receptor; 320,000 compounds, 2.5% hits; AHR-responsive luciferase reporter cells, luminescence; activation, % at 5 µM; P35869; in the data active = activation above about 47%
APOBEC3G inh – inhibitors of human APOBEC3G DNA deaminase; AID 493012; recombinant A3G, ssDNA deamination FAM/TAMRA fluorescence; 330,000 compounds, 0.28% hits; Q9HC16; inhibition, % at 20 µM;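 active = inhibition of at least 40% at 20 µM, with no more than 30% in the related APOBEC3A deaminase screen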
A3A deaminase – blocks human APOBEC3A ssDNA deamination | P31941 | 330,000 compounds, 0.41% hits | recombinant A3A, FAM/TAMRA ssDNA deamination fluorescence | inhibition, % at 20 µM | AID 493011;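 active = at least 40% inhibition at 20 µM here, with at most 30% in a related deaminase screen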
Target sequence (P31941 whole entry, looked up): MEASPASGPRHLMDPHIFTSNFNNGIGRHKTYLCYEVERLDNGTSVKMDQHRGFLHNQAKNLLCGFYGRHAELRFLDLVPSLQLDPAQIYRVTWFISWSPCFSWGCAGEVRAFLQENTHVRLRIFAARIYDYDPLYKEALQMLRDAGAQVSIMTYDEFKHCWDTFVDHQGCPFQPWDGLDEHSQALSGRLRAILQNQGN
UCH37 inh – inhibitors of human deubiquitinating enzyme UCH37; AID 588478; Q9Y5K5; 330,000 compounds, 0.33% hits; purified proteasome/UCH37, Ub-AMC cleavage fluorescence; inhibition, % (no concentration beside the values);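 active = mean inhibition over replicate wells above about 20%, limit read from the data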
Target sequence (Q9Y5K5 whole entry, looked up): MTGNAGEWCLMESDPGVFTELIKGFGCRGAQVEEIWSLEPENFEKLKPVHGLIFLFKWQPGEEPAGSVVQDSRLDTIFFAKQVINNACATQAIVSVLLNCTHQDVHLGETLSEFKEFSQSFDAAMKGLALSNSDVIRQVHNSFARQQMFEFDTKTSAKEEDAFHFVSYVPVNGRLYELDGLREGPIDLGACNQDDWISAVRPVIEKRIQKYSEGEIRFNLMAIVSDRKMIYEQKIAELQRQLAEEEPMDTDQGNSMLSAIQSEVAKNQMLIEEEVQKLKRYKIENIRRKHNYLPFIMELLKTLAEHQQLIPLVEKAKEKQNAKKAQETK
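Signal – fluorescence, ex 355 nm, em 460 nm · System – Proteasome-bound UCH37 · Input – 0.15 nM proteasome as dispensed · Timing – 30 min preincubation with enzyme, 25 min cleavage at room temperature · Read-out basis – percent inhibition of cleavage signal versus uninhibited and no-proteasome wells · Medium – Tris-HCl pH 7.4 with ATP-MgCl2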
Each line names hits and unclear results; the compound was inactive in the other large screens. Only some compounds are listed: those with a hit (about 3.4% of all), similar ones and a draw of the others.

O=C(Nc1cccc(F)c1)C1CCCN(C(=O)c2ccc(Cl)cc2)C1 (stereo not drawn)	AHR act 50.9 (no result: PolyA inhibitor)
O=C(N=Nc1c(O)[nH]c2ccccc12)c1cccs1	none
COc1ccc(/C=N/Nc2ncnc3c2[nH]c2ccc(C)cc23)c(OC)c1OC	AHR act 63 (no result: UCH37 inh)
C=CCn1cccc(C(=O)Nc2ccc(SC)cc2)c1=O	AHR act 65
CCc1ccc(C=NNC(=O)c2cc(C3CC3)nc3ccccc23)s1	none (no result: Arrestin-AP2 inh, PolyA inhibitor, AHR act, APOBEC3G inh, A3A deaminase)
Cc1cc(N/N=C/c2ccc(N(C)C)cc2)c2ccccc2n1	AHR act 49.2 (no result: UCH37 inh)
O=[N+]([O-])c1cccc(C=Nn2c(C3CCCCC3)n[nH]c2=S)c1	none (no result: Arrestin-AP2 inh, PolyA inhibitor, AHR act, APOBEC3G inh, A3A deaminase)
c1ccc2c(-c3csc(-c4ccncc4)n3)c[nH]c2c1	AHR act 58
CCOc1ccc(Nc2nc3ccccc3n2C)cc1	none
COc1ccc(F)cc1C(=O)C1CCCN(Cc2cccn2-c2cccnc2)C1 (stereo not drawn)	AHR act 52.2
Clc1ccc(-c2nc(NCCCN3CCOCC3)c3ccccc3n2)cc1	AHR act 71 (no result: UCH37 inh)
O=C(NN=Cc1ccc(OC(=O)c2ccc([N+](=O)[O-])cc2)cc1)c1cccnc1	none (no result: Arrestin-AP2 inh, PolyA inhibitor, AHR act, APOBEC3G inh, A3A deaminase)
COC(=O)C1=C(C)N=c2sc(=Cc3ccoc3)c(=O)n2C1c1ccccc1 (stereo not drawn)	none (no result: Arrestin-AP2 inh, PolyA inhibitor, AHR act, APOBEC3G inh, A3A deaminase)
Cn1c(O)c(C=Nc2ccc(N3CCOCC3)cc2)c(=O)n(C)c1=S	UCH37 inh 33.7 (no result: AHR act, APOBEC3G inh, A3A deaminase)
Cc1ccc(C=NNC(=O)c2c(-c3ccccc3)noc2C)o1	none (no result: Arrestin-AP2 inh, PolyA inhibitor, AHR act, APOBEC3G inh, A3A deaminase)
CCc1nnc(NC(=O)CSc2ccc(-c3nc4ccc(C)cc4[nH]3)cn2)s1	AHR act 66.1
COc1ccc(CC(=O)NN=C(C)c2ccccn2)cc1	none (no result: Arrestin-AP2 inh, PolyA inhibitor, AHR act, APOBEC3G inh, A3A deaminase)
Cc1nn(-c2ccccc2)c2nc3c(cc12)C(=O)CCC3	AHR act 55.0
O=C(NN=Cc1cccc([N+](=O)[O-])c1)C1CC(=O)N(c2ccc(Br)cc2)C1 (stereo not drawn)	none (no result: Arrestin-AP2 inh, PolyA inhibitor, AHR act, APOBEC3G inh, A3A deaminase)
c1ccc2c(c1)ccc1nnc(SCc3ccc4c(c3)OCO4)n12	AHR act 65.4
Cc1cc(C)c2c(c1)C(=NNc1ccc(S(N)(=O)=O)cc1[N+](=O)[O-])CCC2	none (no result: Arrestin-AP2 inh, PolyA inhibitor, AHR act, APOBEC3G inh, A3A deaminase)
CCOCCCNC(=O)c1cc2c(-c3ccc(Cl)cc3)nn(C)c2s1	AHR act 56.1
Cn1c(SCC(=O)NCC2CCCO2)ncc(C(=O)Nc2ccc(F)cc2)c1=O (stereo not drawn)	AHR act 51
CC(=NNC(=O)Cc1cccc2ccccc12)c1ccncc1	none (no result: Arrestin-AP2 inh, PolyA inhibitor, AHR act, APOBEC3G inh, A3A deaminase)
C=CCn1c(COc2ccc(CC)cc2)nnc1SCC(O)=C(C#N)c1nc2ccccc2[nH]1	none (no result: Arrestin-AP2 inh, PolyA inhibitor, AHR act, APOBEC3G inh, A3A deaminase)
COCCNC(=S)NN=C(C)c1ccc(Cl)c(Cl)c1	none (no result: Arrestin-AP2 inh, PolyA inhibitor, AHR act, APOBEC3G inh, A3A deaminase)
CCOc1ccc(C=NNc2cc(=O)n(C)c(=O)n2C)cc1	none (no result: Arrestin-AP2 inh, PolyA inhibitor, AHR act, APOBEC3G inh, A3A deaminase)
CC1CCC(C(C)C)C(OCC(O)CN2CCCC(C)C2)C1 (stereo not drawn)	none
COCCn1c(SCC(=O)Nc2cccc(F)c2)nc2c([nH]c3ccccc32)c1=O	AHR act 65
Cc1ccc([N+](=O)[O-])cc1-c1ccc(C=Nn2nnnc2N)o1	none (no result: Arrestin-AP2 inh, PolyA inhibitor, AHR act, APOBEC3G inh, A3A deaminase)
CCCCCC[n+]1c(-c2ccccc2)csc1Nc1ccccc1	none
CC(=O)c1cccc(Nc2cc(C)nc3c(C)cc(C)cc23)c1	AHR act 56
C=CCn1cnc2c(nnn2-c2ccc(Cl)cc2)c1=O	AHR act 84.4
COc1ccc(C(=O)Nc2ccccc2C(=O)Nc2ccncc2)cc1	AHR act 61
CCCc1cc(=O)oc2cc(C)cc(OCc3nn[nH]n3)c12	none
COc1ccc2nc(-c3ccccn3)[nH]c2c1	AHR act 47
O=C1CCCC(=NNC(=O)COc2ccc(Cl)cc2)C1	none (no result: Arrestin-AP2 inh, PolyA inhibitor, AHR act, APOBEC3G inh, A3A deaminase)
O=C1C(C=NCCCn2ccnc2)=C(O)c2ccccc21	AHR act 48
CSc1ccc(Cl)c(C(=O)NCCOc2ccccc2)c1	none
COc1cc(C=NNC(=O)c2ccncc2)cc(OC)c1OC	none (no result: Arrestin-AP2 inh, PolyA inhibitor, AHR act, APOBEC3G inh, A3A deaminase)
O=C(O)c1cccc(-c2ccc(C=Nn3cnc4sc5c(c4c3=O)CCCC5)o2)c1	none (no result: Arrestin-AP2 inh, PolyA inhibitor, AHR act, APOBEC3G inh, A3A deaminase)
Cc1cc(NN=Cc2c[nH]c3ccccc23)c2ccccc2n1	none (no result: Arrestin-AP2 inh, PolyA inhibitor, AHR act, APOBEC3G inh, A3A deaminase)
COc1ccccc1N1CCN(C(=O)c2ccc(-c3nc4ccccc4s3)o2)CC1	none (no result: PolyA inhibitor)
CCc1sc(N(C(=O)Cc2ccccc2)c2ccc(F)cc2)nc1-c1ccccc1	UCH37 inh 24
CCOc1ccc2nc(N/C(N)=N/C(=S)Nc3ccc(OC)cc3)nc(C)c2c1	AHR act 64
Cc1ncsc1C(=O)N1N=C2/C(=C/c3ccccc3)CCCC2C1c1ccccc1 (stereo not drawn)	none
CCN(CC)c1ccc(C=NNC(=O)c2nnn(-c3nonc3N)c2-c2ccc(C)cc2)cc1	none (no result: Arrestin-AP2 inh, PolyA inhibitor, AHR act, APOBEC3G inh, A3A deaminase)
O=C(Nc1nn[nH]n1)c1cccc(Oc2ccccc2)c1	none
Oc1sc(C=Nc2ccccc2)c2ccccc12	AHR act 49.9
O=C(CN1CCN(Cc2ccccc2Cl)CC1)NN=C/C=C\c1ccccc1[N+](=O)[O-]	none (no result: Arrestin-AP2 inh, PolyA inhibitor, AHR act, APOBEC3G inh, A3A deaminase)
FC(F)(F)c1cccc(-n2cc(-c3ccccc3)[nH]c2=S)c1	AHR act 61.3
CC1=NN(c2ccccc2)C(=O)C1/C=C1/NC(=S)NC1=O (stereo not drawn)	none
O=C(NN=Cc1ccco1)c1cccc(N2Cc3ccccc3C2)c1	none (no result: Arrestin-AP2 inh, PolyA inhibitor, AHR act, APOBEC3G inh, A3A deaminase)
COCn1c(-c2ccc(OC)cc2)nc2ccccc21	AHR act 55
O=C(NCCN1CCOCC1)c1cc(-c2cccs2)on1	AHR act 62 (no result: PolyA inhibitor)
C=CCOc1ccc(C=NNC(=O)C(C)Sc2ccccn2)cc1OC (stereo not drawn)	none (no result: Arrestin-AP2 inh, PolyA inhibitor, AHR act, APOBEC3G inh, A3A deaminase)
O=c1c2ccccc2nc(-c2ccco2)n1/N=C/c1ccco1	AHR act 61.8 (no result: UCH37 inh)
Cc1cc(C)n(-c2nc3ccccc3c(=O)n2OCc2ccc(F)cc2)n1	AHR act 54
O=C(Cc1ccc(Cl)cc1)Nc1cccc(S(=O)(=O)Nc2ccccc2F)c1	none
COc1ccc(-c2cccc(NC(=O)COc3ccc(Cl)cc3)c2)nn1	PolyA inhibitor 80.9 (no result: UCH37 inh)
Cc1ccc[n+](-c2[nH]c(=O)sc2C=N/N=C(\[O-])CCn2c3ccccc3c3ccccc32)c1	none (no result: Arrestin-AP2 inh, PolyA inhibitor, AHR act, APOBEC3G inh, A3A deaminase)

High-throughput results (PubChem BioAssay)
